Test [1] addresses T1, Glycogen synthase kinase-3 beta (Homo sapiens, UniProt P49841). Kind of test: Inhibition of human recombinant N-terminal His6-tagged human GSK-3beta expressed in Baculovirus infected SF9 cells using prephosphorylated-GS2 polypeptide as substrate after 30 mins by kinase-Glo reagent based luminescence assay. The method in brief:
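GSK-3β was incubated with ATP and GS-2 substrate with or without compound. ATP remaining after the kinase reaction was quantified by Kinase-Glo luminescence. IC50 is the mean of triplicate experiments.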
Target sequence in this assay (P49841 whole entry): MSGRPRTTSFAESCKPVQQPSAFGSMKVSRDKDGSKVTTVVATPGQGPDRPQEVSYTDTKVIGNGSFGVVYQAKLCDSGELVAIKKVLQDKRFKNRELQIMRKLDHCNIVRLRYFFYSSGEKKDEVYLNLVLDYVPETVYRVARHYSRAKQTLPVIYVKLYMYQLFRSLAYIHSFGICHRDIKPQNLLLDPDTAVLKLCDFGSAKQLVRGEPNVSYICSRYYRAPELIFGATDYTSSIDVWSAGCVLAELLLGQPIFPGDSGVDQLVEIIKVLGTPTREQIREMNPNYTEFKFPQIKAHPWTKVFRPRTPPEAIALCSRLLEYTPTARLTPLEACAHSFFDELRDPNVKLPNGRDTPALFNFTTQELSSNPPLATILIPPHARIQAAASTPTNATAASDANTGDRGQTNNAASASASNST

Test [2] addresses Mast/stem cell growth factor receptor Kit (Homo sapiens) (UniProt P10721). The test is described as follows: Inhibition of human c-KIT at 100 uM. The method in brief: (§1)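 Kinase selectivity panel run at 100 μM inhibitor. Activity is reported as % inhibition, the mean of two independent experiments.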
Test [3] deals with Mus musculus. Kind of test: In vivo inhibition of GSK-3beta in C57BL/6 mouse lung injury model assessed as upregulation of SIRT1 expression in lung at 80 uM, ip administered 12 hrs prior to LPS challenge and measured after 24 hrs by Western blot analysis relative to control. The format is functional. The method in brief:
(§2)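 Mice were pretreated ip with compound (80 μM) or PBS, and LPS (10 mg/kg ip) was given 12 h later. Lungs were collected 24 h post-LPS, and p-GSK-3β and SIRT1 were detected by Western blot. Values are means ± SE of 4 independent experiments.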
A general note: Immunoblotting shows a protein as a band on a membrane.

For test [4], the target named is Proto-oncogene tyrosine-protein kinase Src (Homo sapiens) (UniProt P12931). The conditions noted are these: at 100 µM.
Test [5] concerns the target Vascular endothelial growth factor receptor 1 (Homo sapiens) (UniProt P17948). Kind of test: Inhibition of human Flt1 at 100 uM. In short, it runs like this:
as §1

Test [6] relates to Mus musculus. The test is described as follows: Anti-inflammatory activity in C57BL/6 mouse lung injury model assessed reduction in lung tissue damage at 80 uM, ip administered 12 hrs prior to LPS challenge and measured after 24 hrs by Hematoxylin and eosin staining-based light microscopic analysis. Format: functional. Details: scale not given: the % may be the effect or the level left. In short, it runs like this: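 C57BL/6 mice received compound (80 μM) or PBS ip, followed 12 h later by LPS (10 mg/kg ip). At 24 h after LPS, lungs were fixed, embedded, sectioned and H&E stained. Hemorrhage, edema, interstitial inflammatory cell infiltration, hyaline membrane and atelectasis were each graded 0–4 to give an injury score. Mean ± SEM, n = 5 mice.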

Test [7] deals with Platelet-derived growth factor receptor alpha (Homo sapiens) (UniProt P16234). The test is described as follows: Inhibition of human PDGFRalpha at 100 uM. In short, it runs like this: as §1
For test [8], the system named is Mus musculus. Kind of test: In vivo inhibition of GSK-3beta in C57BL/6 mouse lung injury model assessed as upregulation of LPS-induced phosphorylation at Ser9 residue in lung at 80 uM, ip administered 12 hrs prior to LPS challenge and measured after 24 hrs by Western blot analysis relative to control. The format is functional. In short, it runs like this: as §2

Test [9] concerns the target T1, Glycogen synthase kinase-3 beta. The test is described as follows: Non-ATP competitive inhibition of recombinant N-terminal His6-tagged human GSK-3beta expressed in Baculovirus infected SF9 cells at 15 to 25 uM using prephosphorylated-GS2 polypeptide as substrate after 30 mins by kinase-Glo reagent based luminescence assay. The method in brief: (§3)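 Kinetic analysis used the same Kinase-Glo GSK-3β assay. Inhibitor was tested at fixed concentrations while one substrate (ATP or GS-2) was held constant and the other varied, and the data were plotted as double-reciprocal plots.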
Target sequence in this assay (P49841 whole entry, looked up): as the sequence (P49841 whole entry) above
A general note: In Kinase-Glo more light means more ATP remaining.

Test [10] has as its system Mus musculus. Kind of test: Anti-inflammatory activity in C57BL/6 mouse lung injury model assessed as inhibition of IL-6 mRNA expression level at 80 uM, ip administered 12 hrs prior to LPS challenge and measured after 24 hrs by qRT-PCR analysis. Format: functional. In general terms: In qPCR the cycle at which signal appears reflects the starting amount.
Test [11] has as its target Protein kinase C alpha type (Homo sapiens) (UniProt P17252). The test is described as follows: Inhibition of human PKCalpha at 100 uM. In short, it runs like this:
as §1

Test [12] concerns the target Cyclin-dependent kinase 1 (Homo sapiens) (UniProt P06493). Kind of test: Inhibition of human CDK1 at 100 uM. In short, it runs like this: as §1
Test [13] relates to Mus musculus. Kind of test: Anti-inflammatory activity in C57BL/6 mouse lung injury model assessed as inhibition of IL-1beta mRNA expression level at 80 uM, ip administered 12 hrs prior to LPS challenge and measured after 24 hrs by qRT-PCR analysis. Format: functional.
Test [14] concerns the target Platelet-derived growth factor receptor beta (Homo sapiens) (UniProt P09619). The test is described as follows: Inhibition of human PDGFRbeta at 100 uM. The method in brief: as §1
Test [15] has as its target Receptor tyrosine-protein kinase erbB-4 (Homo sapiens) (UniProt Q15303). Kind of test: Inhibition of human ErbB4 at 100 uM. The method in brief:
as §1

The species named for another test is Homo sapiens. The test is described as follows: Inhibition of human PKA at 100 uM. In short, it runs like this:
as §1

Test [16] deals with Proto-oncogene tyrosine-protein kinase receptor Ret (Homo sapiens) (UniProt P07949). The test is described as follows: Inhibition of human RET at 100 uM.
Test [17] concerns the target Tyrosine-protein kinase ABL1 (Homo sapiens) (UniProt P00519). The conditions noted are these: at 100 µM.
The target of test [18] is Fibroblast growth factor receptor 1 (Homo sapiens) (UniProt P11362). The test is described as follows: Inhibition of human FGFR1 at 100 uM. The method in brief:
as §1

The target in test [19] is Casein kinase 2 (Homo sapiens) (UniProt P67870+P68400+P19784+Q8NEV1). The test is described as follows: Inhibition of human CK2 at 100 uM. Format: protein assay. The method in brief: as §1
The target in test [20] is Vascular endothelial growth factor receptor 2 (Homo sapiens) (UniProt P35968). Kind of test: Inhibition of human KDR at 100 uM. The method in brief: as §1
Test [21] addresses T1, Glycogen synthase kinase-3 beta. Kind of test: Non-ATP competitive inhibition of recombinant N-terminal His6-tagged human GSK-3beta expressed in Baculovirus infected SF9 cells at 20 to 30 uM using prephosphorylated-GS2 polypeptide as substrate after 30 mins by kinase-Glo reagent based luminescence assay. The method in brief:
as §3
Target sequence in this assay (P49841 whole entry, looked up): as the sequence (P49841 whole entry) above

31 molecules from ChEMBL document CHEMBL4270659, “Discovery and anti-inflammatory evaluation of benzothiazepinones (BTZs) as novel non-ATP competitive inhibitors of glycogen synthase kinase-3β (GSK-3β)” (Bioorg Med Chem, 2018) can be followed below.

The structures appear in SMILES notation. Activity calls are given as the source filed them. The calls are words filed in the database; no cut-off is given here. A value given as a limit tells only on which side of the number the result lay.

Chain of Fibroblast growth factor receptor 1 (Homo sapiens) (P11362 22-822 limits assumed): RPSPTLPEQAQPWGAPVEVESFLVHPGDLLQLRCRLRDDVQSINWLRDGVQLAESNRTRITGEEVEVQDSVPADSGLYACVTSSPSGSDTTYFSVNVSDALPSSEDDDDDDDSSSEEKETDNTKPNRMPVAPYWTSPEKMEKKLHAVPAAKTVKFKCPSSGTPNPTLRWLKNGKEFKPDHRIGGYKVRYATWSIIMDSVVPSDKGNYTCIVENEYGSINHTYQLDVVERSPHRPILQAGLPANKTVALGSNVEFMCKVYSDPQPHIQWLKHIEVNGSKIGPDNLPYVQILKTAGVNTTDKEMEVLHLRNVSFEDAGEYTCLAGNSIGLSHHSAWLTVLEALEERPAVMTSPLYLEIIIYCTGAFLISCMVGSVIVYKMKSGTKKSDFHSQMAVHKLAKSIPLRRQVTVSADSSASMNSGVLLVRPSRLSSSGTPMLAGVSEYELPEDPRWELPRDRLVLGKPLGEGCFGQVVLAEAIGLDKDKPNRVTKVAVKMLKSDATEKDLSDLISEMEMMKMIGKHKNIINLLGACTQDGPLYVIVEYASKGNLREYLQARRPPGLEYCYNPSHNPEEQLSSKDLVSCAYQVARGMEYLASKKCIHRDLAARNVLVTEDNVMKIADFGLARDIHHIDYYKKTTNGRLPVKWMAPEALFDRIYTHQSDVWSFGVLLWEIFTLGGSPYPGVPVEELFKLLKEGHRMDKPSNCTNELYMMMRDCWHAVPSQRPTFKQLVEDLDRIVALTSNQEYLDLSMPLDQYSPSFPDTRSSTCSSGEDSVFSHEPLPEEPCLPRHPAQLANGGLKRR
Chain of Mast/stem cell growth factor receptor Kit (Homo sapiens) (P10721 whole entry): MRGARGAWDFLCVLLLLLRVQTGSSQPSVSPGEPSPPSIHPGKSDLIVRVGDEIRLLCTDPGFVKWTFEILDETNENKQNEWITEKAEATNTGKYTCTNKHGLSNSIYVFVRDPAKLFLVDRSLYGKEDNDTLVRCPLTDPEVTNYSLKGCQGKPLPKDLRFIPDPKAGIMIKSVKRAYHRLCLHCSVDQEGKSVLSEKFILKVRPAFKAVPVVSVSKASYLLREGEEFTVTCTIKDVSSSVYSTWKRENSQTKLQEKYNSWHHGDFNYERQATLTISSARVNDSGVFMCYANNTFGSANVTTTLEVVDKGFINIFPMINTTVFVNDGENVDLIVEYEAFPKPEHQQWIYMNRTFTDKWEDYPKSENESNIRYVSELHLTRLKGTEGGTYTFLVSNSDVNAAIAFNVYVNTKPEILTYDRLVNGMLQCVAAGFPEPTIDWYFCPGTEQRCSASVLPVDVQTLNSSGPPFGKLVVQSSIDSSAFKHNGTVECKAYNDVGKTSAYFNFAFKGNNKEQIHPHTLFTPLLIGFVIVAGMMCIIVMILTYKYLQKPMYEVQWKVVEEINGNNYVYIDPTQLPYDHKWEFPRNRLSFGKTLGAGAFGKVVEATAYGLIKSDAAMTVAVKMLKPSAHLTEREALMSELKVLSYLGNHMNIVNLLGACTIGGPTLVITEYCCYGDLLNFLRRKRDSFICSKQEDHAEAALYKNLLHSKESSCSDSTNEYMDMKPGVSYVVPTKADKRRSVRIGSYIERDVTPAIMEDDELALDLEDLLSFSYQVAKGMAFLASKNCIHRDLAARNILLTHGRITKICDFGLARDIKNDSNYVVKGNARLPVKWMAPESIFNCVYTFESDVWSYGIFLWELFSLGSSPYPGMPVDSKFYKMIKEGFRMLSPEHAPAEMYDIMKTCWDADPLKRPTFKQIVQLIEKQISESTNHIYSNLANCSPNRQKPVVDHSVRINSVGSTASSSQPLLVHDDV
Chain of Proto-oncogene tyrosine-protein kinase receptor Ret (Homo sapiens) (P07949 whole entry): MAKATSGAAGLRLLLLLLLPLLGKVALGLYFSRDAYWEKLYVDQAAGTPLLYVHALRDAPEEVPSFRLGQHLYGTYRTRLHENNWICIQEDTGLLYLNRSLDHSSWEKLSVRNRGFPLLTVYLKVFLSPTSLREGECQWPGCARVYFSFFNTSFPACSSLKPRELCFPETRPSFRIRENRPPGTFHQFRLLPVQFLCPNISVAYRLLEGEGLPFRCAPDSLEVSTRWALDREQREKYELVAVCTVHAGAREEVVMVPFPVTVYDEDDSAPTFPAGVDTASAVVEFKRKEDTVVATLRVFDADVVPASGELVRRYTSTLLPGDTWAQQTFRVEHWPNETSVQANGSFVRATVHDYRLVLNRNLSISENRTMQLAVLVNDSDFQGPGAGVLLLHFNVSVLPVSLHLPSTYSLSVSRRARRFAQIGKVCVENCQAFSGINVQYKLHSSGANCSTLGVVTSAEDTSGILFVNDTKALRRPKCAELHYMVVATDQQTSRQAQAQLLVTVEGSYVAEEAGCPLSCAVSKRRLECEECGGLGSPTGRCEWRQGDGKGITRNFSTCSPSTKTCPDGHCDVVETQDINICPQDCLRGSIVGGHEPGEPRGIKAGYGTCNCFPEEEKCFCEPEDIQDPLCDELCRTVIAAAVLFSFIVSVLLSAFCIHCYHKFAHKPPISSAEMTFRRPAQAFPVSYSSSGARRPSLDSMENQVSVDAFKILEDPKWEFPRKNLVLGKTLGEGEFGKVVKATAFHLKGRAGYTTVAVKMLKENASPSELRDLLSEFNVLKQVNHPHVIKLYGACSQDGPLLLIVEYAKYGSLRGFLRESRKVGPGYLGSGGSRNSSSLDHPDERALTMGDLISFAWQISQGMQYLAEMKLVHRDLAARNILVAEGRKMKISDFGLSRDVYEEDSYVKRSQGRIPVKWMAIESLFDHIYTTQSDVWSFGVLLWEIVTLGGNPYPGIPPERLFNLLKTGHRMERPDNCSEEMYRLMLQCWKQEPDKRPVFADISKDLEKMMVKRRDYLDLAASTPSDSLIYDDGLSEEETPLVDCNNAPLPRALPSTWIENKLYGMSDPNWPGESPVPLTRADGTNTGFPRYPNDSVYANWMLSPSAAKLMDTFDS
Chain of Proto-oncogene tyrosine-protein kinase Src (Homo sapiens) (P12931 2-536 limits assumed): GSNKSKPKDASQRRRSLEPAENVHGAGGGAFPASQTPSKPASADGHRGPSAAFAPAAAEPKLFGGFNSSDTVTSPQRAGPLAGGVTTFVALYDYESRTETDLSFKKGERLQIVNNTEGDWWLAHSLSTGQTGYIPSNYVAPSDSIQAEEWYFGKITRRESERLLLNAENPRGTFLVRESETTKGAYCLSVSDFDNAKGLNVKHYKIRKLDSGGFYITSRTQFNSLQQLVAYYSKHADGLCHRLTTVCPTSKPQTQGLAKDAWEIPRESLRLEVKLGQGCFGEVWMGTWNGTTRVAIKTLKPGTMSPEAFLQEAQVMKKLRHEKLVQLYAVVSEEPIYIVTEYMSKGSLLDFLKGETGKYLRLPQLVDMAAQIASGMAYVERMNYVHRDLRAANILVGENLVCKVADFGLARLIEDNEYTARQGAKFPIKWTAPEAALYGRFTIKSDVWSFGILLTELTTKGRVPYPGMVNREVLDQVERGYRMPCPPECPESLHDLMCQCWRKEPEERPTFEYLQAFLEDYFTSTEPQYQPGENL
Chain of Cyclin-dependent kinase 1 (Homo sapiens) (P06493 whole entry, looked up): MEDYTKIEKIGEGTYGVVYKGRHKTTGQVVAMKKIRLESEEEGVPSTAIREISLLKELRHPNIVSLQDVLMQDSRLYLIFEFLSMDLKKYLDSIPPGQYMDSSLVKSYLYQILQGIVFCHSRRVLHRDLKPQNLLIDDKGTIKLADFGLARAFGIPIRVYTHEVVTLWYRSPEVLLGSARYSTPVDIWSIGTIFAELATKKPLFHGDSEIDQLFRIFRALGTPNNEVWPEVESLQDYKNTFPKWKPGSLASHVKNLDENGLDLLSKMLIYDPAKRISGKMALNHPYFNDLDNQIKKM

Turning to `NC(=O)c1ccccc1CN1C(=O)CC(c2ccc(C(=O)NCc3ccccc3)cc2)Sc2ccccc21` (stereo unspecified), in test [1], the half-inhibitory concentration (IC50) turned out to be 100 µM.
With `Cc1ccc(C2CC(=O)N(Cc3ccccc3[N+](=O)[O-])c3ccccc3S2)cc1` (stereo unspecified), the concentration for half-maximal inhibition (IC50) in test [1] stood at 20 µM.
Same read-out and setting: the value for `Cc1ccc(CNC(=O)c2ccc(C3CC(=O)N(Cc4ccccc4[N+](=O)[O-])c4ccccc4S3)cc2)cc1` (stereo unspecified) was 18 µM.
Same read-out and setting: under `COC(=O)c1ccc(C2CC(=O)N(Cc3ccccc3[N+](=O)[O-])c3ccccc3S2)cc1` (stereo unspecified) stands 35 µM; under `CS(=O)(=O)Nc1ccccc1CN1C(=O)CC(c2ccc(C(=O)NCc3cccc(Cl)c3)cc2)Sc2ccccc21` (stereo unspecified), 17 µM; under `CN1CCN(C(=O)c2ccc(C3CC(=O)N(Cc4ccccc4[N+](=O)[O-])c4ccccc4S3)cc2)CC1` (stereo unspecified), more than 100 µM.
The same measure, in the same setting: under `O=C(NCc1ccc(Cl)cc1)c1ccc(C2CC(=O)N(Cc3ccccc3[N+](=O)[O-])c3ccccc3S2)cc1` (stereo unspecified) stands 33 µM; under `CS(=O)(=O)c1cccc(N2C(=O)CC(c3ccc(C(=O)NCc4cccc(Cl)c4)cc3)Sc3ccccc32)c1` (stereo unspecified), 18 µM; under `O=C(NCc1ccc(Br)cc1)c1ccc(C2CC(=O)N(Cc3ccccc3[N+](=O)[O-])c3ccccc3S2)cc1` (stereo unspecified), 25 µM.
For `O=C(NCc1cccc(F)c1)c1ccc(C2CC(=O)N(Cc3ccccc3[N+](=O)[O-])c3ccccc3S2)cc1` (stereo unspecified), the IC50 in test [1] came to 19 µM.
In the case of `O=C(NCc1ccc(F)cc1)c1ccc(C2CC(=O)N(Cc3ccccc3[N+](=O)[O-])c3ccccc3S2)cc1` (stereo unspecified), the 50% inhibitory concentration (IC50) in [1] is 18 µM.
Turning to `COC(=O)c1ccccc1C1CC(=O)N(Cc2ccccc2[N+](=O)[O-])c2ccccc2S1` (stereo unspecified), the 50% inhibitory concentration (IC50) in [1] was found to be 80 µM.
On to `O=C(NC1CCCCC1)c1ccc(C2CC(=O)N(Cc3ccccc3[N+](=O)[O-])c3ccccc3S2)cc1` (stereo unspecified), for which the IC50 in test [1] was found to be 32 µM.
Regarding `O=C(NCc1ccccc1F)c1ccc(C2CC(=O)N(Cc3ccccc3[N+](=O)[O-])c3ccccc3S2)cc1` (stereo unspecified), in test [1], the half-inhibitory concentration (IC50) turned out to be 20 µM.
On the same count and under the same terms, the value for `N#Cc1ccc(C2CC(=O)N(Cc3ccccc3[N+](=O)[O-])c3ccccc3S2)cc1` (stereo unspecified) was 45 µM; that for `O=C(c1ccc(C2CC(=O)N(Cc3ccccc3[N+](=O)[O-])c3ccccc3S2)cc1)N1CCCCC1` (stereo unspecified) was 49 µM; that for `COC(=O)c1cccc(C2CC(=O)N(Cc3ccccc3[N+](=O)[O-])c3ccccc3S2)c1` (stereo unspecified) was 66 µM.
In the case of `O=C(NC1CC1)c1ccc(C2CC(=O)N(Cc3ccccc3[N+](=O)[O-])c3ccccc3S2)cc1` (stereo unspecified), in [1], the half-maximal inhibitory concentration (IC50) was more than 100 µM.
Regarding `O=C1CC(c2ccc(-c3ccccc3)cc2)Sc2ccccc2N1Cc1ccccc1[N+](=O)[O-]` (stereo unspecified), the 50% inhibitory concentration (IC50) in test [1] is 51 µM.
For `CCN(CC)CCNC(=O)c1c(C)[nH]c(/C=C2\C(=O)Nc3ccc(F)cc32)c1C`, the inhibition in test [2] was 49.4%.
Turning to `O=C(NCc1ccccn1)c1ccc(C2CC(=O)N(Cc3ccccc3[N+](=O)[O-])c3ccccc3S2)cc1` (stereo unspecified), in [1], the IC50 was 75 µM.
The same measure, in the same setting: under `CC(C)(C)NC(=O)c1ccc(C2CC(=O)N(Cc3ccccc3[N+](=O)[O-])c3ccccc3S2)cc1` (stereo unspecified) stands 48 µM; under `O=C(NCCc1ccccc1)c1ccc(C2CC(=O)N(Cc3ccccc3[N+](=O)[O-])c3ccccc3S2)cc1` (stereo unspecified), 21 µM; under `O=C(Nc1ccccn1)c1ccc(C2CC(=O)N(Cc3ccccc3[N+](=O)[O-])c3ccccc3S2)cc1` (stereo unspecified), 35 µM.
The same measure, in the same setting: the value for `COc1ccc(CNC(=O)c2ccc(C3CC(=O)N(Cc4ccccc4[N+](=O)[O-])c4ccccc4S3)cc2)cc1` (stereo unspecified) was 27 µM; that for `CCN(CC)C(=O)c1ccc(C2CC(=O)N(Cc3ccccc3[N+](=O)[O-])c3ccccc3S2)cc1` (stereo unspecified) was 90 µM; that for `O=C(NCc1cccc(Cl)c1)c1ccc(C2CC(=O)N(Cc3ccccc3[N+](=O)[O-])c3ccccc3S2)cc1` (stereo unspecified) was 35 µM.
For `O=C(NCc1ccccc1)c1ccc(C2CC(=O)N(Cc3ccccc3[N+](=O)[O-])c3ccccc3S2)cc1` (stereo unspecified), the results for the “fold change (FC)” value in the test with Mus musculus [3] and with Mus musculus [8] were 1.93 and 1.42, respectively. Moreover, the inhibition in test [4] was found to be 7.2%; in test [5], 6.8%; in [2], 28%; in test [7], 7.2%; in [11], 12%; in test [12], 16%. The inhibition in test [14] turned out to be 5.5%; in [15], 12.2%; in the test filed under Homo sapiens it was 0%; in [16], 68%; in [17] it was 0%; in test [18], 13.5%. In addition, in test [19], the inhibition was determined as 20%. The Activity in the test with Mus musculus [6] is on record as 65%. In addition, the inhibition result in test [9] is “Active”. For the same molecule, the “inhibition (INH)” value was determined as 38.16% with Mus musculus [10] and 43.18% in the test with Mus musculus [13]. Moreover, in [1], the half-inhibitory concentration (IC50) turned out to be 28 µM.
On to `O=C(NCc1ccco1)c1ccc(C2CC(=O)N(Cc3ccccc3[N+](=O)[O-])c3ccccc3S2)cc1` (stereo unspecified), for which the half-inhibitory concentration (IC50) in test [1] was 27 µM.
Turning to `CCCCNC(=O)c1ccc(C2CC(=O)N(Cc3ccccc3[N+](=O)[O-])c3ccccc3S2)cc1` (stereo unspecified), in test [1], the 50% inhibitory concentration (IC50) came out at 22 µM.
For `O=C1CC(c2ccc(C(=O)NCc3cccc(Cl)c3)cc2)Sc2ccccc2N1` (stereo unspecified), in the test with Mus musculus [3], the “fold change (FC)” value amounted to 1.34. The inhibition is 0% in test [4]; 8.9% in test [5]; 8.7% in test [20]; 2% in test [11]; 22% in test [12]; 41.2% in [14]. For the same molecule, the inhibition in the test listed under Homo sapiens is -7%; in [16] it was 18.5%; in test [17], 46.6%; in test [18] it was 5.4%; in test [19], -6%. In addition, the Activity in the test with Mus musculus [6] was 49%. The inhibition result in test [21] is “Active”. Moreover, the “inhibition (INH)” value amounted to 24.35% in the test on Mus musculus [10] and 28.84% with Mus musculus [13]. The IC50 in test [1] was found to be 25 µM.

What is called IC50 is the concentration at which inhibition is half-maximal. The inhibition is the relative decrease from the control value, in per cent.
